Compound activity deposited in PubChem by several laboratories.
HSP90 refold inh = inhibitors of HSP90 luciferase refolding in rabbit reticulocyte lysate. luciferase refolding luminescence, 3 h. inhibition, % at 5.6 µM. actives 0.91% (n = 290,000). AID 1789;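 active = inhibition above the screen-wide mean plus 3 SD, computed separately per campaign, cut at about 16% in these data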;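 note: inhibitors lower the luminescence because luciferase stays unfolded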
STAT3 act-1 = increases IL-6 driven STAT3 reporter signal; U3A cells, IL-6 STAT3-luciferase reporter, luminescence; 100% = signal with IL-6 EC80 alone; activation (% of control), % at 5.6 µM; actives 0.91% (n = 190,000);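 active = activation above the screen-wide mean of compound activation plus 3 SD, cut at about 130% in these data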
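Test system: STAT3-luciferase reporter U3A cells; Detection: reporter luminescence signal; Times: 1 h compound pre-exposure, 6 h IL-6 stimulation, 37 °C; Benchmarks: IL-6-only high control; Also added: IL-6 stimulus at 33 ng/mL final.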
PPC-1+TRAIL kill = compounds killing PPC-1 cancer cells with TRAIL present (potentiator screen, no TRAIL-free arm); PPC-1 cells + TRAIL, ATPLite viability luminescence; cell killing (% activity), % at 4 µM or 5 µM; actives 0.41% (n = 220,000); AID 1443;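 active = cell killing above 50% in the first pass at 4 µM, then a duplicate retest at 5 µM averaging 50% or more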
C8 TRAIL sens = caspase-8 TRAIL sensitization; NB7+C8 cells + TRAIL, ATPlite viability luminescence; inhibition (viability loss, TRAIL sensitization), % at 10 µM; actives 1% (n = 360,000); AID 624354;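 active = compounds causing at least 50% loss of cell viability in the single-dose screen, relative to plate controls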
STAT1 inh = inhibitors of IFN-gamma induced STAT1 signaling. inhibition, % at 5.5 µM. NIH 3T3 STAT1-luciferase reporter, luminescence. AID 920. actives 0.35% (n = 200,000);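 active = inhibition above a set limit, the mean inhibition across all tested compounds plus 3 SD, cut at about 34% in these data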
STAT3 inh = STAT3 signaling inhibition; actives 0.89% (n = 190,000); U3A cells, IL-6 STAT3-luciferase reporter, luminescence; host cell line lacks STAT1; inhibition, % at 5.5 µM;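 active = inhibition above the mean inhibition across all screened compounds plus 3 SD, cut at about 44% in these data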
STAT3 act-2 = STAT3 activation, confirmation assay; shares compounds with STAT3 act-1; U3A STAT3-luciferase reporter, IL-6 potentiation, luminescence; U3A cells lack STAT1; 100 means same as IL-6 alone; actives 64% (n = 1,200); potentiation (% of control), % at 5.7 µM; AID 1267;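 active = percent activation of the STAT3 luciferase reporter above a set limit taken from the earlier primary screen, cut at about 130% in these data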
NFkB act 2 = NF-kappaB activation in STAT3 activator counter-screen. human cells, NF-kappaB reporter activation. AID 1309. actives 11% (n = 1,200). activation (% of control), % at 5.7 µM. shares compounds with STAT3 act-1; in the data active = activation above about 120%;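 note: reporter induced by TNF-alpha stimulation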
STAT1 act = activates STAT1, counter-screen to STAT3 activators; shares compounds with STAT3 act-1; activation (% of control), % at 5.7 µM; NIH 3T3 STAT1-luciferase reporter, IFN-gamma, luminescence; AID 1318; actives 13% (n = 1,200);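 active = activation above the solvent-only control well mean plus 3 SD, set per screening run, cut at about 120% in these data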
Numbers stand for hits; – = inactive; · = no result shown. This is a sample that favours compounds with a hit; in the whole collection about 2.3% have one here.

SMILES | HSP90 refold inh | STAT3 act-1 | PPC-1+TRAIL kill | C8 TRAIL sens | STAT1 inh | STAT3 inh | STAT3 act-2 | NFkB act 2 | STAT1 act
CCC(C(=O)Nc1ccccc1OC)n1c(C(=O)OC)cc2ccsc21 (centres undefined) | – | 142 | – | – | – | – | 148 | – | –
O=C(CSc1nc2ccccc2o1)N1CCOCC1 | – | · | · | – | · | · | · | · | ·
CCN(CC)CCCC(C)NC(=O)c1cccc(S(=O)(=O)N2CCc3ccccc32)c1 (centres undefined) | – | 140 | – | – | – | – | 148 | – | –
CC1=NN(c2nc(-c3ccc(C)cc3)cs2)C(=O)C1N=Nc1ccc2ccccc2c1 (centres undefined) | – | 150 | – | – | – | – | 142 | – | –
O=C(CN1C(=O)/C(=C/c2c(F)cccc2Cl)Oc2ccccc21)NCc1ccco1 | – | 153.9 | – | · | – | – | 187.3 | – | –
O=C/C(=C\Nc1ccc(Cl)cn1)c1nc2cc(Cl)ccc2o1 | – | 145 | – | – | – | – | – | – | –
Cc1ccc(S(=O)(=O)Nc2nc3ccccc3s2)cc1 | – | – | – | – | – | – | · | · | ·
O=Cc1cc2ccccc2nc1SCc1ccc(Cl)cc1 | – | 160.6 | – | – | – | – | – | – | –
Cc1cc(C)n(-c2nnc3n2N=C(c2c[nH]c4ccccc24)CS3)n1 | – | 158 | – | – | – | – | 154 | – | –
CCCCCCC(=O)Nc1nc(C)c(-c2csc(Nc3ccc(Cl)cc3)n2)s1 | – | 136.0 | – | – | – | – | – | – | –
Cc1cccc2c1NC(=O)/C2=C\C(=O)c1cccs1 | – | 147.5 | – | – | – | – | 136.3 | – | –
c1nc2ccc(Cc3ccc4nc[nH]c4c3)cc2[nH]1 | – | · | · | – | · | · | · | · | ·
NC(=O)Cn1c(=O)n(Cc2ccco2)c(=O)c2c3c(sc21)CCCCC3 | – | 147.1 | – | – | – | – | – | – | –
O=[N+]([O-])c1ccccc1C=CC=NN=Cc1ccccc1O | · | · | · | – | · | · | · | · | ·
COc1ccc([N+](=O)[O-])cc1C1NN=C(c2ccccc2O)S1 (centres undefined) | – | 151 | – | – | – | – | 142 | – | –
Cc1cc(NC(=O)C(C)C)n(-c2nc3ccccc3s2)n1 | – | 143 | – | – | – | – | 163 | – | –
COc1cccc2cc3c(=O)n(-c4ccccc4)nc-3oc12 | – | 141 | – | – | – | – | – | – | –
CCOc1ccc(Nc2nc(C)cc(C)c2C#N)cc1 | – | 140.4 | – | – | – | – | – | – | –
Cc1ccc(-c2nnn3c2nc(Cl)c2ccccc23)cc1 | – | 147.3 | – | – | – | – | 145.3 | – | –
COc1ccc(C(=O)Nc2ccccc2C(=O)N2CCCCCC2)cc1 | – | · | · | – | · | · | · | · | ·
Cc1ccc(CSc2nc3ccccc3cc2C=O)cc1 | – | 193.4 | – | – | – | – | 152.9 | – | –
N#CCCN(Cc1cccnc1)C(=S)NC(=O)c1ccco1 | – | – | – | – | – | – | · | · | ·
CCOC(=O)c1cc(-c2ccccc2)nc2ccc(C)cc12 | – | · | – | – | · | · | · | · | ·
O=C(Nc1ccc(S(=O)(=O)NC2=NCCCCC2)cc1)c1ccc(C(F)(F)F)cc1 | – | · | – | – | · | · | · | · | ·
CC(CN1CCOCC1)OC(=O)C1COc2ccccc2O1 (centres undefined) | – | – | – | – | – | – | · | · | ·
SMILES | HSP90 refold inh | STAT3 act-1 | PPC-1+TRAIL kill | C8 TRAIL sens | STAT1 inh | STAT3 inh | STAT3 act-2 | NFkB act 2 | STAT1 act
Nc1ccc(-c2nc3ncccc3o2)c(O)c1 | – | · | · | – | · | · | · | · | ·
Cc1ccc(S(=O)(=O)c2c(C)nn(C(C)(C)C)c2OC(=O)c2cccs2)cc1 | – | 137 | – | – | – | – | – | – | –
Cc1c(C#N)c2ccccc2n1CC(=O)O | – | 159 | · | – | – | – | 161 | – | –
CCCCN(CC)CCNC(=O)c1cc2c(-c3ccc(Cl)cc3)nn(C)c2s1 | – | · | · | – | · | · | · | · | ·
COC(=O)CCC(=O)NC(=S)Nc1sc(C)c(C)c1C(N)=O | – | 139 | – | – | – | – | – | 137 | –
Cc1ccccc1S(=O)(=O)Nc1nc2ccccc2nc1Cl | – | – | – | – | – | – | · | · | ·
Cn1c(=NN=Cc2ccccc2OCCO)sc2ccccc21 | · | · | · | – | · | · | · | · | ·
CCn1c(SCC(=O)N/N=C/C=C\c2ccccc2[N+](=O)[O-])nnc1-c1ccccc1 | – | 142 | – | – | – | – | 150 | – | –
Cc1c(C(=O)Nc2nc3ccccc3[nH]2)oc2ccc(Br)cc12 | – | – | – | – | – | – | · | · | ·
C[C@@]12C(=O)N(CC3CC3)CC(=O)N1[C@H](/C=C/c1ccccc1)[C@@H]1C(=O)N(c3ccccc3)C(=O)[C@@H]12 | – | · | · | – | · | · | · | · | ·
O=C(CSc1nc(C2CC2)nc2ccccc12)N1CCCCC1 | – | · | · | – | · | · | · | · | ·
COc1ccc(OC)c(Nc2nc(-c3cccs3)cs2)c1 | – | 147 | – | – | – | – | – | – | –
O=C(NC1CCCCC1)C1Cc2ccccc2CN1S(=O)(=O)c1ccc(F)cc1 (centres undefined) | – | – | – | – | – | – | · | · | ·
C=CCSc1nnc(-c2cc3c(s2)-c2ccccc2CC3)o1 | – | 151 | – | – | – | – | 145 | – | –
COc1ccc(-c2noc(CCC(=O)Nc3cccnc3)n2)cc1 | – | · | · | – | · | · | · | · | ·
Cc1cccc(OCC(=O)Nc2cc(NC(=O)COc3cccc(C)c3C)cc(C(=O)O)c2)c1C | – | · | · | – | · | · | · | · | ·
CC1=NN(c2ccc(Br)cc2)C(=O)/C1=C/c1cccs1 | – | 181 | – | – | – | – | 155 | – | –
COc1cc(C(=O)NC2CC(C)(C)Cc3c2cnn3-c2ccccc2)cc(OC)c1OC (centres undefined) | – | · | · | – | · | · | · | · | ·
O=C1CC(Nc2ccc3ccccc3c2)C(=O)N1Cc1ccccc1 (centres undefined) | – | 138 | – | – | – | – | 135 | – | –
C#CCN(C[C@@H]1[C@@H](OC(=O)NCc2ccccc2F)[C@@H](OC(=O)NCc2ccccc2F)Cn2c(=O)n(CCCCCC)c(=O)n21)S(=O)(=O)c1ccc(C)cc1 | · | · | · | – | · | · | · | · | ·
